Results: ChEMBL document CHEMBL3792328, “Diketopiperazines from Costa Rican endolichenic fungus Colpoma sp. CR1465A” (2016)

tested on: Escherichia coli; test: Antibacterial activity against Escherichia coli ATCC 25922 after 12 hrs by broth-dilution method; type: functional; details: ATCC 25922, 12 h
Summary of the method: (§1)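 Standardized ATCC strains were tested in triplicate by broth dilution. The panel comprised Gram-negative E. coli, Gram-positive B. subtilis and S. aureus, and the yeasts S. cerevisiae and C. albicans. Minimum inhibitory concentration was determined for the growth-inhibition lines. Minimum fungicidal concentration was determined for the fungicidal yeast lines.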

Row | Structure (SMILES) | MIC
1 | O=C(O)CC[C@H]1NC(=O)[C@@H]2CCCN2C1=O | > 200 µg/mL
2 | O=C1[C@@H]2CCCN2C(=O)[C@H]2C[C@H](O)CN12 | > 200 µg/mL
3 | C[C@H]1NC(=O)[C@@H]2CCCN2C1=O | > 200 µg/mL
4 | O=C(O)CC[C@H]1NC(=O)[C@H]2CCCN2C1=O | > 200 µg/mL
5 | C[C@@H](O)[C@H]1NC(=O)[C@@H]2CCCN2C1=O | > 200 µg/mL

The remaining lines, values ahead:

Row | MIC | Structure (SMILES)
6 | > 200 µg/mL | C[C@@H]1NC(=O)[C@@H]2CCCN2C1=O
7 | > 200 µg/mL | O=C(O)C[C@@H]1NC(=O)[C@@H]2CCCN2C1=O
8 | > 200 µg/mL | O=C1NCC(=O)N2CCC[C@H]12

tested on: Bacillus spizizenii; test: Antibacterial activity against Bacillus subtilis ATCC 6633 after 12 hrs by broth-dilution method; type: functional; details: ATCC 6633, 12 h; summary of the method: as §1

Row | Structure (SMILES) | MIC
9 | O=C(O)CC[C@H]1NC(=O)[C@@H]2CCCN2C1=O | > 200 µg/mL
10 | O=C1[C@@H]2CCCN2C(=O)[C@H]2C[C@H](O)CN12 | > 200 µg/mL
11 | C[C@H]1NC(=O)[C@@H]2CCCN2C1=O | > 200 µg/mL
12 | O=C(O)CC[C@H]1NC(=O)[C@H]2CCCN2C1=O | > 200 µg/mL
13 | C[C@@H](O)[C@H]1NC(=O)[C@@H]2CCCN2C1=O | > 200 µg/mL

Continued, values first:

Row | MIC | Structure (SMILES)
14 | > 200 µg/mL | C[C@@H]1NC(=O)[C@@H]2CCCN2C1=O
15 | > 200 µg/mL | O=C(O)C[C@@H]1NC(=O)[C@@H]2CCCN2C1=O
16 | > 200 µg/mL | O=C1NCC(=O)N2CCC[C@H]12

tested on: Staphylococcus aureus; test: Antibacterial activity against Staphylococcus aureus BAA-2313 after 12 hrs by broth-dilution method; type: functional; details: BAA-2313, 12 h; summary of the method: as §1

Row | Structure (SMILES) | MIC
17 | O=C(O)CC[C@H]1NC(=O)[C@@H]2CCCN2C1=O | > 200 µg/mL
18 | O=C1[C@@H]2CCCN2C(=O)[C@H]2C[C@H](O)CN12 | > 200 µg/mL
19 | C[C@H]1NC(=O)[C@@H]2CCCN2C1=O | > 200 µg/mL
20 | O=C(O)CC[C@H]1NC(=O)[C@H]2CCCN2C1=O | > 200 µg/mL
21 | C[C@@H](O)[C@H]1NC(=O)[C@@H]2CCCN2C1=O | > 200 µg/mL

More lines, now with the values ahead:

Row | MIC | Structure (SMILES)
22 | > 200 µg/mL | C[C@@H]1NC(=O)[C@@H]2CCCN2C1=O
23 | > 200 µg/mL | O=C(O)C[C@@H]1NC(=O)[C@@H]2CCCN2C1=O
24 | > 200 µg/mL | O=C1NCC(=O)N2CCC[C@H]12

tested on: Saccharomyces cerevisiae; test: Antifungal activity against Saccharomyces cerevisiae ATCC 9763 after 12 hrs by broth-dilution method; type: functional; details: ATCC 9763, 12 h; summary of the method: as §1

Row | Structure (SMILES) | MIC
25 | O=C(O)CC[C@H]1NC(=O)[C@@H]2CCCN2C1=O | > 200 µg/mL
26 | O=C1[C@@H]2CCCN2C(=O)[C@H]2C[C@H](O)CN12 | > 200 µg/mL
27 | C[C@H]1NC(=O)[C@@H]2CCCN2C1=O | > 200 µg/mL
28 | O=C(O)CC[C@H]1NC(=O)[C@H]2CCCN2C1=O | > 200 µg/mL
29 | C[C@@H](O)[C@H]1NC(=O)[C@@H]2CCCN2C1=O | > 200 µg/mL

Results, then the molecule that gave them:

Row | MIC | Structure (SMILES)
30 | > 200 µg/mL | C[C@@H]1NC(=O)[C@@H]2CCCN2C1=O
31 | > 200 µg/mL | O=C(O)C[C@@H]1NC(=O)[C@@H]2CCCN2C1=O
32 | > 200 µg/mL | O=C1NCC(=O)N2CCC[C@H]12

tested on: Candida albicans; test: Antifungal activity against Candida albicans ATCC 10231 after 12 hrs by broth-dilution method; type: functional; details: ATCC 10231, 12 h; summary of the method: as §1

Row | Structure (SMILES) | MIC
33 | O=C(O)CC[C@H]1NC(=O)[C@@H]2CCCN2C1=O | > 200 µg/mL
34 | O=C1[C@@H]2CCCN2C(=O)[C@H]2C[C@H](O)CN12 | > 200 µg/mL
35 | C[C@H]1NC(=O)[C@@H]2CCCN2C1=O | > 200 µg/mL
36 | O=C(O)CC[C@H]1NC(=O)[C@H]2CCCN2C1=O | > 200 µg/mL
37 | C[C@@H](O)[C@H]1NC(=O)[C@@H]2CCCN2C1=O | > 200 µg/mL

Further lines, results first:

Row | MIC | Structure (SMILES)
38 | > 200 µg/mL | C[C@@H]1NC(=O)[C@@H]2CCCN2C1=O
39 | > 200 µg/mL | O=C(O)C[C@@H]1NC(=O)[C@@H]2CCCN2C1=O
40 | > 200 µg/mL | O=C1NCC(=O)N2CCC[C@H]12

tested on: Saccharomyces cerevisiae; test: Fungicidal activity against Saccharomyces cerevisiae ATCC 9763 after 48 hrs by broth-dilution method; type: functional; details: ATCC 9763, 48 h, read-out: MFC99.9; summary of the method: as §1

Row | Structure (SMILES) | MFC
41 | C[C@@H]1NC(=O)[C@@H]2CCCN2C1=O | > 200 µg/mL
42 | O=C(O)C[C@@H]1NC(=O)[C@@H]2CCCN2C1=O | > 200 µg/mL
43 | O=C1NCC(=O)N2CCC[C@H]12 | > 200 µg/mL
44 | O=C(O)CC[C@H]1NC(=O)[C@@H]2CCCN2C1=O | > 200 µg/mL
45 | O=C1[C@@H]2CCCN2C(=O)[C@H]2C[C@H](O)CN12 | > 200 µg/mL
46 | C[C@H]1NC(=O)[C@@H]2CCCN2C1=O | > 200 µg/mL
47 | O=C(O)CC[C@H]1NC(=O)[C@H]2CCCN2C1=O | > 200 µg/mL
48 | C[C@@H](O)[C@H]1NC(=O)[C@@H]2CCCN2C1=O | > 200 µg/mL

tested on: Candida albicans; test: Fungicidal activity against Candida albicans ATCC 10231 after 48 hrs by broth-dilution method; type: functional; details: ATCC 10231, 48 h, read-out: MFC99.9; summary of the method: as §1

Row | Structure (SMILES) | MFC
49 | C[C@@H]1NC(=O)[C@@H]2CCCN2C1=O | > 200 µg/mL
50 | O=C(O)C[C@@H]1NC(=O)[C@@H]2CCCN2C1=O | > 200 µg/mL
51 | O=C1NCC(=O)N2CCC[C@H]12 | > 200 µg/mL
52 | O=C(O)CC[C@H]1NC(=O)[C@@H]2CCCN2C1=O | > 200 µg/mL
53 | O=C1[C@@H]2CCCN2C(=O)[C@H]2C[C@H](O)CN12 | > 200 µg/mL
54 | C[C@H]1NC(=O)[C@@H]2CCCN2C1=O | > 200 µg/mL
55 | O=C(O)CC[C@H]1NC(=O)[C@H]2CCCN2C1=O | > 200 µg/mL
56 | C[C@@H](O)[C@H]1NC(=O)[C@@H]2CCCN2C1=O | > 200 µg/mL
